Assay outcomes as filed in PubChem BioAssay.
Only some compounds are listed: those with a hit (about 4.3% of all), similar ones and a draw of the others.
MC4R antag cAMP: human MC4R antagonism in cAMP assay; MC4R-expressing cells, MTII-stimulated cAMP, LANCE TR-FRET; 0.48% of 360,000 active; AID 540295; inhibition, % at 6.5 µM;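 active means inhibition above its plate's cutoff, the mean of tested wells on that plate plus 3 SD, cut at about 29% in these data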
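Material: U2OS-MC4R stable cell line | Reagent: Melanotan II challenge after compound preincubation | Doses: One concentration, 6.5 µM nominal | Incubation: 30-min compound preincubation, 1-h Melanotan II challenge, 1-h detection, room temperature | Signal: TR-FRET cAMP assay | Replicates: One well per compound, no replicates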
TAAR1 antag: human TAAR1 antagonism. Q96RJ0. CHO RD-HGA16 TAAR1, Fluo-8 calcium fluorescence, antagonist. inhibition, % at 3 µM. 1.5% of 360,000 active. AID 624466;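 active means inhibition above a per-plate cutoff, the mean inhibition of test compounds on that plate plus 3 SD, cut at about 49% in these data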
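System: RD-HGA16 CHO cells with stable hTAAR1 and Gα16 | Probe or stimulus: EC80 β-phenethylamine stimulus | Dosing: 3 µM, single point | Times: Dye loading 75 min at 37 °C, then 30 min room temperature | Measured by: Fluo-8 calcium-sensitive fluorescence | Read-out basis: % inhibition of agonist calcium response | Replicates: n of 1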
TAAR1 ag: agonists of human TAAR1. CHO RD-HGA16 TAAR1, Fluo-8 calcium fluorescence; vehicle wells 0%, saturating PEA agonist 100%. AID 624467. 0.99% of 360,000 active. activation, % at 3 µM. Q96RJ0;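 active means activation above the mean activation of all test compounds in the run plus 3 SD, cut at about 38% in these data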
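Test system: RD-HGA16 (CHO) cells co-expressing Gα16 and hTAAR1 / Benchmarks: DMSO vehicle as 0%, PEA at EC100 as 100% / Repeats: no replicates (n 1) / Measure: % activation from peak over basal fluorescence ratio, DMSO-to-PEA scaled / Timing: 17-24 h plating, Fluo-8 75 min 37 °C, 30 min RT / Technique: kinetic Fluo-8 calcium fluorescence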
HTR2A ag: activates the mouse 5-HT2A serotonin receptor | P35363 | CHO-K1 mHTR2A beta-arrestin complementation, luminescence; percent of 30 µM serotonin response | activation, % at 7.6 µM | 0.66% of 360,000 active;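 active means activation above a run cutoff, the mean activation of all tested compounds plus 3 SD, cut at about 14% in these data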
Target sequence (P35363 whole entry, looked up): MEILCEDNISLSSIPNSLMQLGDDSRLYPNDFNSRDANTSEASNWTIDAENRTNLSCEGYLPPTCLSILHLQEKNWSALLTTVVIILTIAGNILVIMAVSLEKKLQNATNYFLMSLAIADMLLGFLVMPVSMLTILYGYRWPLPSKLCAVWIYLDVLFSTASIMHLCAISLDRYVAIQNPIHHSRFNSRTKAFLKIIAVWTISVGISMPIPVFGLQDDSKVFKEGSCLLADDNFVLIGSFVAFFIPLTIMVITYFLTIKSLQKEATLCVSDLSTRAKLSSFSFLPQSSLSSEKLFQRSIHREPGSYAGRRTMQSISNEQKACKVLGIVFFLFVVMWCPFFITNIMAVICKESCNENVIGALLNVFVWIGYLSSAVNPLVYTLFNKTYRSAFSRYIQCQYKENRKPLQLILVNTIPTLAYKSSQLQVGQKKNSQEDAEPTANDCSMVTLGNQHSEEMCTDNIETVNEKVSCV
MC4R ag barr: agonists of human melanocortin 4 receptor (MC4R) beta-arrestin | activation, % at 8.9 µM | AID 540308 | P32245 | 0.98% of 360,000 active | U2OS MC4R beta-arrestin complementation, luminescence; percent of melanotan II response, DMSO zero;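 active means activation above a per-plate cutoff, the mean activation of sample wells on that plate plus 3 SD, cut at about 8% in these data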
B2AR ag: agonists of human beta-2 adrenergic receptor inducing internalization | Am2.2-beta2AR cells, FAP receptor internalization, flow cytometry | response, % (no concentration beside the values) | 0.43% of 340,000 active;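 active means response above a set limit, near 3 SD of response in nonfluorescent compounds, cut at about 42% in these data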
TAAR1 nonsel count: nonselective antagonist in TAAR1 antagonist counter-screen; shares compounds with TAAR1 antag; counterscreen cell line, calcium fluorescence, antagonist mode; inhibition, % at 3 µM; 77% of 2,400 active; in the data active means inhibition above about 22%;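 further: CHO-Ga16 host cells stimulated with ATP at an EC80 level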
TAAR1 antag conf: human TAAR1 antagonism, confirmed; shares compounds with TAAR1 antag; TAAR1-expressing cells, fluorescence antagonist read-out; inhibition, % at 3 µM; 40% of 2,400 active; AID 651785; in the data active means inhibition above about 49%;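 further: CHO-Ga16 host cells challenged with agonist PEA near its EC80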
Ga16 nonsel ag: nonselective Ga16 agonism, counter-screen; 18% of 2,400 active; shares compounds with TAAR1 antag; Ga16-expressing cells, calcium fluorescence, agonist counterscreen; activation, % at 3 µM; in the data active means activation above about 12%
TAAR1 ag count: TAAR1 agonism, antagonist counter-screen. shares compounds with TAAR1 antag. hTAAR1 cell line, fluorescence activation, agonist mode. activation, % at 3 µM. 2% of 2,400 active. AID 651955; in the data active means activation above about 37%;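 further: CHO cells stably expressing TAAR1 with calcium dye readout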
A number is an active result; - = inactive; . = no result shown.

SMILES	MC4R antag cAMP	TAAR1 antag	TAAR1 ag	HTR2A ag	MC4R ag barr	B2AR ag	TAAR1 nonsel count	TAAR1 antag conf	Ga16 nonsel ag	TAAR1 ag count
CCOC(=O)Cc1csc(/N=C/c2c(O)n(-c3ccccc3C(F)(F)F)c(=O)c3ccccc23)n1	-	75	-	-	-	-	34	56	-	-
O=C(Nc1ccc(-c2cn3ccsc3n2)cc1)c1ccc(F)c(S(=O)(=O)N2CCOCC2)c1	-	91.1	-	-	-	-	39.0	74.9	11.6	-
CC(C)NC(=O)C1(C)CN(S(C)(=O)=O)CC(=O)N1CCc1ccc(O)cc1 (configuration not stated)	.	-	-	-	.	.	.	.	.	.
Cc1c(Cl)c([N+](=O)[O-])nn1Cc1ccc(C(=O)N/N=C\c2cccc(Br)c2)o1	-	65	-	-	-	-	35	-	-	-
COc1ccc(N(C)S(=O)(=O)c2cccc(C(=O)OCC(=O)Nc3sc4c(c3C#N)CCCCC4)c2)cc1	-	-	-	-	-	-	.	.	.	.
Cc1nc2ccccc2c2c(N)c3ccccc3n12	-	56	-	-	-	-	22	-	-	-
Cc1ccc(C(=O)Nc2ccncc2)cc1[N+](=O)[O-]	-	-	-	-	-	-	.	.	.	.
COC(=O)c1ccccc1-c1ccc(/C=N/Nc2nc(N3CCCC3)nc(N3CCCC3)n2)o1	-	69	-	-	-	-	-	-	-	-
Cc1ccc(-c2cnc(C(O)c3cccc(Cl)c3)[nH]2)cc1 (configuration not stated)	-	.	.	-	-	.	.	.	.	.
COc1ccc(-c2cc(C(=O)Nc3nc4c(C)cccc4s3)c3ccccc3n2)cc1OC	-	-	-	-	-	-	.	.	.	.
COC(=O)c1cc2c(c3c4cc(OC)ccc4n(S(C)(=O)=O)c13)C(=O)N(C)C2	.	-	-	.	.	.	.	.	.	.
COc1ccc(NC(=O)CC2C(=O)N(C)C(=S)N2CCc2ccc(F)cc2)cc1 (configuration not stated)	-	58	-	-	-	-	31	50	14	-
COC(=O)c1cc(NC(=O)c2cc(C(C)(C)C)nn2Cc2ccc(F)cc2)ccc1N1CCOCC1	-	63	-	-	-	-	31	-	-	-
O=C(CSc1nnnn1C1CCCC1)NCCc1ccccc1	-	55	-	-	-	-	-	73	-	52
N#Cc1cc(C#N)c(N2CCN(c3cccc(Cl)n3)CC2)nc1N	-	58	-	-	-	-	34	49	19	-
COc1ccccc1CNc1nc(Nc2ccc(C)cc2C)c2sccc2n1	-	-	-	-	-	.	.	.	.	.
O=C(Cc1cn(Cc2ccccc2)c2ccccc12)Nc1ccc(Nc2cccnc2)c(Br)c1	.	-	-	.	.	.	.	.	.	.
COc1cccc(Nc2ncnc3ccc(Br)cc23)c1	-	-	-	-	-	.	.	.	.	.
C[C@H](NC(=O)c1[nH]cnc1C(=O)Nc1ccc(Cl)cc1)c1ccccc1	-	-	-	-	-	-	.	.	.	.
Cc1ccc(-c2nc3ccccc3c(=O)n2O)cc1	-	-	-	-	-	-	.	.	.	.
CN(C(=O)c1ccc2c(c1)SC1=NS(=O)(=O)CCN12)C(c1ccccc1)c1ccccc1	-	69.5	-	-	-	-	30.7	53.2	-	-
CN(c1ccccc1)S(=O)(=O)c1cccc(NC(=O)c2cc(=O)c3ccccc3o2)c1	-	74	-	-	-	-	40	57	12	-
OCc1cn(-c2ccccc2)nc1-c1ccc(-c2nn(-c3ccccc3)cc2CO)cc1	-	54.5	-	-	-	-	41.3	60.9	11.9	-
COC(=O)Cc1nnn2c1[C@H](C)[C@@H](OC)c1ccc(C(F)(F)F)cc1-2	.	-	-	.	.	.	.	.	.	.
[2H]c1c([2H])c([2H])c(-c2nc(N3CCCCCC3)sc2C(=O)c2ccccc2)c([2H])c1[2H]	-	61.9	-	-	-	-	-	-	-	-
SMILES	MC4R antag cAMP	TAAR1 antag	TAAR1 ag	HTR2A ag	MC4R ag barr	B2AR ag	TAAR1 nonsel count	TAAR1 antag conf	Ga16 nonsel ag	TAAR1 ag count
C[C@H]1CN(C(=O)OC(C)(C)C)CCN1c1ccc(Br)c(C#N)c1	.	52	-	.	.	.	38	-	-	-
O=C(N/N=C/c1cn[nH]c1-c1ccc(Cl)cc1)c1ccc([N+](=O)[O-])cc1	-	-	-	-	-	-	.	.	.	.
CC(=O)c1ccc(N2CCN(C(=O)CCCc3nc4ccccc4s3)CC2)cc1	-	60.4	-	-	-	-	33.6	-	-	-
CC1(C)CC(=O)C=C(c2n[nH]nc2-c2ccc(F)c(F)c2)C1	-	-	-	-	-	.	.	.	.	.
O=c1oc(-c2ccccc2)cc2ccccc12	-	-	-	-	-	.	.	.	.	.
NC(=O)CC(NC(=O)c1ccccc1)c1ccc(NCc2ccc(F)c(F)c2)c([N+](=O)[O-])c1 (configuration not stated)	-	-	-	-	-	-	.	.	.	.
Cc1ccc(S(=O)(=O)N2CCN(C(=O)COC(=O)c3nc(Cl)ccc3Cl)CC2)c(C)c1	-	-	-	-	-	-	.	.	.	.
COC(=O)c1nc(C(=O)OC)c(C(=O)OC)nc1C(=O)OC	-	-	-	-	-	-	.	.	.	.
O=C(Nc1cccc(S(=O)(=O)N2CCCCCC2)c1)c1cc(=O)c2ccccc2o1	-	79	-	-	-	-	42	57	15	-
CC(C)CN1CCC(=O)N([C@H](CSc2ccccc2)Cc2ccccc2)CC1	-	53.1	-	-	-	-	-	-	-	-
CCN(CC)c1nc2c(c(=O)[nH]c(=O)n2C)n1CCCc1ccccc1	-	-	-	-	-	-	.	.	.	.
CCN1CCN(c2ncnc3c2c(-c2ccccc2)cn3-c2ccc(F)cc2)CC1	-	-	-	-	-	-	.	.	.	.
COc1ccc(N(C)S(=O)(=O)c2cccc(C(=O)OCC(=O)Nc3cc(C)ccc3OC)c2)cc1	-	84	-	-	-	.	34	51	12	-
COC(=O)[C@@]12C[C@@H](CC(=O)NCC3CCCCC3)C(=O)N(Cc3cccc4ccccc34)C1=CCC(C)(C)C2	.	-	-	-	.	.	.	.	.	.
COc1ccc(CCNc2oc(COc3ccccc3F)nc2C#N)cc1OC	-	59	-	-	-	-	37	49	12	-
CCOC(=O)c1c(NC(=O)COC(=O)c2ccccc2NC)sc(C(=O)N(C)C)c1C	-	-	-	-	-	-	.	.	.	.
